The nature of the data set: Toxicity liver stage against HepG2, at 10uM. Type of data set: cell-based. More on the design: test concentration 10 uM, cell line HepG2-A16-CD81EGFP. The conditions noted are these: human, HepG2-A16-CD81EGFP cells; read-out: INHIBITION
An outline of the steps:
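Uninfected HepG2-A16-CD81EGFP cells, 3 × 10^3 per well, 1536-well, plated on prespotted compound at 10 μM final, parasite-free screening media added to match infected plates; puromycin 10 μM positive, DMSO 0.5% negative; run in parallel with 48 h PbLuc assay at 37 °C, 5% CO2; viability by CellTiter-Glo luminescence, normalized to controls.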
Take `COc1ccnc(NCc2ccccc2Cn2cccn2)n1`: the cytotoxicity at 10 µM was -0.81%.

In the case of `CC(=O)N1CCC(N2CCOC[C@H]2c2nc(-c3ccc(Cl)s3)c[nH]2)CC1`, the cytotoxicity at 10 µM was 2.29%.

As for `CS(=O)(=O)NC[C@H]1Cn2c(-c3ccc4c(c3)OCCO4)cnc2CO1`, the cytotoxicity at 10 µM is -11.1%.

On to `COCC1CN(Cc2ccc(OC)cc2)S(=O)(=O)c2cnccc2O1` (stereo unspecified), for which the cytotoxicity at 10 µM is -1.78%.

In the case of `COc1ccc(C(=O)N2CC(=O)N(C3CCC3)CC(O)C2)c(OC)c1` (stereo unspecified), the cytotoxicity at 10 µM was -0.373%.

As to `CCS(=O)(=O)N1CC(=O)N(Cc2ccccc2OC)CC(O)C1` (stereo unspecified), the cytotoxicity at 10 µM is -95.5%.

`COC1CN(C(=O)Cc2cccs2)CCC(=O)N(C)c2ccccc21` (stereo unspecified): the cytotoxicity at 10 µM is -11.6%.

With `CC(C)CNC(=O)c1cn(-c2ccccn2)c(=O)c2ccccc12`, the cytotoxicity at 10 µM turned out to be 0.318%.

With `Cc1nc(C)c(CC(=O)NCc2ccc(F)cc2F)s1`, the cytotoxicity at 10 µM is -91.9%.

`O=C(CN1C(=O)CCC1=O)NCc1cc(C2CC2)n(C2CCCC2)n1`: the cytotoxicity at 10 µM was determined as 1.74%.

`O=C(NCc1cccs1)C1CCCN(c2cc(-n3cncn3)ncn2)C1` (stereo unspecified): the cytotoxicity at 10 µM turned out to be 0.827%.

As to `Cn1cc(CN2CCN3C[C@H](Oc4cccnc4)C[C@H]3C2)cn1`, the cytotoxicity at 10 µM was 3.07%.

As for `Cc1ccc(CN2C[C@@H]3COC[C@]3(COc3ccc(C#N)cn3)C2)o1`, the cytotoxicity at 10 µM came to 0.777%.

As to `CCS(=O)(=O)N1CCC2(CC1)CN(c1cncnc1)C(=O)CO2`, the cytotoxicity at 10 µM was 6.91%.

As for `Cc1nc(N2CCCC2)nc2c1CCN(C(=O)N(C)C)CC2`, the cytotoxicity at 10 µM turned out to be 7.05%.

As to `O=C(NCCCn1ccnc1)C1CCC(=O)N1Cc1cccs1` (stereo unspecified), the cytotoxicity at 10 µM was -4.94%.

`CN(Cc1ccc(F)cc1)[C@@H]1CN(S(C)(=O)=O)C[C@H]1O`: the cytotoxicity at 10 µM is -3.22%.

With `CN(C(=O)NC1CC1)C1CCN(c2ccc(Cl)cc2)CC1`, the cytotoxicity at 10 µM was -8.39%.

On to `Cc1ccc(C(C)NC(=O)N2CCN(C(=O)CC(F)(F)F)CC2)o1` (stereo unspecified), for which the cytotoxicity at 10 µM amounted to 43.3%.

Regarding `Cc1ccc(O)c(CNc2cccc(CN3CCN(C)CC3)c2)n1`, the cytotoxicity at 10 µM was -2%.

`CCOCCOC(C)C(=O)Nc1ccc2ccn(CC(=O)NC)c2c1` (stereo unspecified): the cytotoxicity at 10 µM was 2.3%.

In the case of `CCc1ccccc1CNC(=O)NCc1cnn(C)c1`, the cytotoxicity at 10 µM amounted to 2.14%.

Turning to `Cc1cc(C)n(CC(C)NC(=O)C2(c3ccc(F)cc3)CC2)n1` (stereo unspecified), the cytotoxicity at 10 µM was 11.5%.

Consider `CCN(CCCc1ccccc1C)S(C)(=O)=O`, for which the cytotoxicity at 10 µM amounted to 2.86%.

Regarding `COc1ccc(NC(=O)N2CCC(c3noc(C)n3)CC2)cc1C`, the cytotoxicity at 10 µM is 17.2%.

As for `O=C(CC1CCCC1)NCCNCc1cccc2c1OCCO2`, the cytotoxicity at 10 µM is -0.912%.

With `Cc1cc(CN2CCN(C(=O)CCc3ccco3)CC2)on1`, the cytotoxicity at 10 µM is -2.6%.

Regarding `CC(C)c1nn(C)c(N2CCOCC2)c1CNCc1cscn1`, the cytotoxicity at 10 µM was -3.83%.

As to `Cc1nc(C2(NC(=O)NCc3cc(C#N)ccc3F)CCCC2)no1`, the cytotoxicity at 10 µM was -4.2%.

In the case of `CN(C)C(=O)N1CCN(C(=O)c2ccc(Cl)c(Cl)c2)C(C)(C)C1`, the cytotoxicity at 10 µM was -4.71%.

Consider `O=C1CN(CCS(=O)(=O)c2ccc(Cl)cc2)CCN1`, for which the cytotoxicity at 10 µM is -9.2%.

On to `CN(C(=O)c1ccc(OCC(F)F)nc1)c1ccc2c(c1)CCO2`, for which the cytotoxicity at 10 µM is 13.6%.

Turning to `O=C(C1CC1)N1CCC2(CC1)OCCO2`, the cytotoxicity at 10 µM was determined as 1.75%.

Take `O=C1NCCO[C@H]2CN(C(=O)Cc3cccs3)CC[C@@H]12`: the cytotoxicity at 10 µM is -98.8%.

On to `COCCNC(=O)c1nc(-c2cn(C)cn2)n2ccccc12`, for which the cytotoxicity at 10 µM is -104%.

Consider `CC(C)(O)CCc1cccc(C(=O)N2Cc3cnn(CCO)c3C2)c1`, for which the cytotoxicity at 10 µM was 4.62%.

For `COCCN1CCC(C(=O)N(C)Cc2cccc(Cl)c2)C1` (stereo unspecified), the cytotoxicity at 10 µM was -28.6%.

Consider `CCC(c1nc(CC(C)C)nn1-c1ccccn1)n1cccn1` (stereo unspecified), for which the cytotoxicity at 10 µM is -8.74%.

Consider `CCc1ncc(C(=O)N2CC(N3CCCCC3)C2)cn1`, for which the cytotoxicity at 10 µM was -4.68%.

On to `CC(C)N1CCC(CC(=O)NCc2cc(O)ncn2)CC1`, for which the cytotoxicity at 10 µM came to 7.81%.

On to `CC1(Cc2cccnc2)NCCc2[nH]cnc21` (stereo unspecified), for which the cytotoxicity at 10 µM is 12.1%.

Take `CN1CCC(c2n[nH]c(=O)n2-c2cccc(Cl)c2)CC1`: the cytotoxicity at 10 µM turned out to be 33.9%.

With `CSCC[C@@H](CO)n1ccnc1-c1ccncc1`, the cytotoxicity at 10 µM was 7.21%.

For `CC1=CCN(S(=O)(=O)c2cccc(C(=O)N3CCCN(C)CC3)c2)CC1`, the cytotoxicity at 10 µM is -2.36%.

Regarding `CC1=NC2(CCN(CC(C)c3ccccc3)CC2)C(=O)N1` (stereo unspecified), the cytotoxicity at 10 µM was found to be 5.33%.

With `COCCC(=O)N1CCC2(CC1)CC(c1ccccc1)CN(C1CC1)C2` (stereo unspecified), the cytotoxicity at 10 µM is -0.173%.

`COCC1CCN(C(=O)c2cn(Cc3ccccc3F)nn2)CC1`: the cytotoxicity at 10 µM came to 1.89%.

Consider `NC(=O)C1CN(c2ncnc3c2Cc2ccccc2OC3)CCO1` (stereo unspecified), for which the cytotoxicity at 10 µM turned out to be 0.0255%.

For `CCN1CCC2(CC1)c1nc[nH]c1CCN2S(C)(=O)=O`, the cytotoxicity at 10 µM came out at 6.33%.

`O=C(CC1COCCN1)NCCc1nc(Cc2ccccc2)no1` (stereo unspecified): the cytotoxicity at 10 µM is -2.81%.

Regarding `CC(CN1CCCC1)C(=O)NCC1CCN(c2cnn(C)c(=O)c2)CC1` (stereo unspecified), the cytotoxicity at 10 µM is 0.301%.

Consider `COc1cccc(CN(C)C(C)c2nccs2)c1OCCn1ccnc1` (stereo unspecified), for which the cytotoxicity at 10 µM is -0.21%.

Consider `Cc1ccc(-c2cc(-c3c(C)nn(CCO)c3C)c(C#N)c(N)n2)cc1`, for which the cytotoxicity at 10 µM was found to be 15%.

With `CCc1cnc(C)nc1NCc1nc(COC)no1`, the cytotoxicity at 10 µM was found to be 3.24%.

`Cc1nnc2n1CCN(C(=O)c1cc3cc(F)ccc3[nH]1)C2`: the cytotoxicity at 10 µM came to 3.28%.

In the case of `Cc1ccc(OCCC(=O)N2CCCC(n3nc(C)nc3C)C2)cc1` (stereo unspecified), the cytotoxicity at 10 µM is -2.15%.

As for `CCc1csc(C2CCCN(C(=O)c3ccccn3)C2)n1` (stereo unspecified), the cytotoxicity at 10 µM was found to be 1.36%.

`CCCn1nc2c(cc1=O)CN(Cc1nc(C)c(C)o1)CC2`: the cytotoxicity at 10 µM is -6.16%.

Take `O=C1COc2ccc(C(=O)NS(=O)(=O)c3ccccc3Cl)cc2N1`: the cytotoxicity at 10 µM was -7.03%.

On to `O=C1COc2ccc(C(=O)NS(=O)(=O)c3ccccc3F)cc2N1`, for which the cytotoxicity at 10 µM is -0.185%.

In the case of `O=C(CCCOc1ccccc1)N1CCCC1Cn1cccn1` (stereo unspecified), the cytotoxicity at 10 µM was -7.83%.

With `CC(=O)N1CCCN(C(=O)NCCNc2cnccn2)CC1`, the cytotoxicity at 10 µM is -2.28%.

In the case of `CN(CC1(O)CCCCC1)C1CCCN(Cc2noc(C3CC3)n2)C1` (stereo unspecified), the cytotoxicity at 10 µM was -17.3%.

With `CCc1nc(C2CCCN2C(=O)CCc2ccc3c(c2)OCO3)no1` (stereo unspecified), the cytotoxicity at 10 µM was -4.62%.

Turning to `Cc1cccc(-c2nc(CN3CCCCC3Cn3cncn3)no2)c1` (stereo unspecified), the cytotoxicity at 10 µM was -3.2%.

For `Cc1noc(CCCC(=O)NC(C)c2ccccn2)n1` (stereo unspecified), the cytotoxicity at 10 µM is -10.9%.

`c1cc(NCc2ccncc2)nc(C2CCCN2)c1` (stereo unspecified): the cytotoxicity at 10 µM is -2.55%.

As for `O=C([C@@H]1CN(Cc2nccs2)C[C@H]2OCC[C@H]21)N1CCOCC1`, the cytotoxicity at 10 µM was -105%.

For the molecule `CC1=N[C@@]2(CC[C@@H]3CNC[C@@H]32)C(=O)N1CC(C)C`, the cytotoxicity at 10 µM was found to be 2.98%.

Regarding `CC(=O)N1CCN(Cc2ccccn2)CC2(CC(=O)N(C)C2)C1` (stereo unspecified), the cytotoxicity at 10 µM is 1.23%.

`O=C(Cc1ccccn1)N1CCC2(CC1)CC(Oc1ccccn1)CO2` (stereo unspecified): the cytotoxicity at 10 µM was -0.0273%.

These data come from ChEMBL document CHEMBL4513216, “Probing the Open Global Health Chemical Diversity Library for Multistage-Active Starting Points for Next-Generation Antimalarials” (ACS Infect Dis, 2020).
